This is a sample that favours compounds with a hit; in the whole collection about 2.3% have one here.
TRPC4 inh: blocks the mouse TRPC4 cation channel; B-score at 10 µM; HEK293 TRPC4beta/mu-opioid, DAMGO-evoked Fluo4 calcium flux; stronger effect = lower value; Q9QUQ5; 300,000 compounds, 0.39% hits;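 active means B-score over 3 SD under the library average, no early fluorescence shift, positive overall ratio signal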
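Signal: kinetic Fluo4 fluorescence imaging of calcium influx. Material: stable TRPC4beta/mu-opioid receptor HEK293 cells. Probe or stimulus: DAMGO in two steps, submaximal then maximal.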
TRPC4 PAM: allosteric potentiators of mouse TRPC4 channel; HEK293 TRPC4beta/mu-opioid, DAMGO EC20, Fluo-4 Ca2+ flux; stronger effect = higher value; B-score at 10 µM; 310,000 compounds, 0.42% hits; AID 2227;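 active means B-score of calcium response area above 5 SD of library B-scores, with initial fluorescence ratio within 5 SD of library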
TRPC4 agonist: TRPC4 (mouse) channel activation. HEK293 TRPC4beta/mu-opioid, Fluo4 calcium fluorescence; stronger effect = higher value. Q9QUQ5. 310,000 compounds, 0.49% hits. B-score at 10 µM;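 active means B-score above 5 SD of library B-scores, and initial fluorescence ratio not above library mean plus 5 SD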;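 further: positive B-score marks a calcium rise read as TRPC4 activation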
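System: HEK293 cells stably co-expressing mouse TRPC4beta and mu-opioid receptor; Schedule: Fluo4 dye loading 45 min at room temperature, 110 s recording; Detection: Fluo4 fluorescence, kinetic; Evaluation: B-scored integrated calcium fluorescence ratio; Controls: buffer (low) and maximal DAMGO (high).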
TRPC6 act: mouse TRPC6 channel activation. Q61143. HEK293-TRPC6 membrane potential dye fluorescence; stronger effect = higher value. B-score at 10 µM. 310,000 compounds, 0.13% hits;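 active means B-score of the integrated fluorescence ratio above library mean plus 3 SD, and starting fluorescence ratio within library mean plus 5 SD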;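 further: higher score means more depolarization so channel activation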
TRPC6 inhibitor: inhibitors of mouse TRPC6 channel. B-score at 10 µM. 310,000 compounds, 1.1% hits. HEK293-TRPC6, membrane potential dye, ACh-evoked depolarization; stronger effect = lower value;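 active means B-score under library mean minus 3 SD, initial fluorescence not abnormally high, positive integrated signal ratio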;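 further: B-score derived from integrated fluorescence ratio over the kinetic read; more negative B-score means stronger inhibition of depolarization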
A number is an active result; 0 = inactive.

SMILES | TRPC4 inh | TRPC4 PAM | TRPC4 agonist | TRPC6 act | TRPC6 inhibitor
COc1ccccc1NC(=O)CSc1nnnn1-c1ccccc1F | 0 | 0 | 73 | 0 | 0
COc1ccc(-n2cc(CNCCc3nc(C)cc(C)n3)c(-c3ccccc3Cl)n2)cc1 | 0 | 0 | 0 | 0 | 0
CCCCCCCCn1c2c(c(=N)c3ccccc31)CCC2 | 0 | 0 | 0 | 0 | 0
O=C1c2ccccc2S(=O)(=O)c2cc(C(=O)N(c3ccccn3)c3ccccn3)ccc21 | 0 | 0 | 135 | 0 | 0
COc1ccc(-n2cc(CNCCCn3ccnc3)c(-c3ccccc3Cl)n2)cc1 | 0 | 0 | 0 | 0 | 0
CCCC(=O)c1ccc(N2CCN(C(=O)c3ccccc3)CC2)c(F)c1 | 0 | 0 | 0 | 0 | 0
CC(/C=N/n1c(-c2cccnc2)n[nH]c1=S)=C\c1ccccc1 | 0 | 0 | 0 | 0 | 0
CCc1cccc(C)c1NC(=S)NCC(c1cccnc1)N(C)C (centres undefined) | 0 | 0 | 91 | 0 | 0
O=c1oc2ccccc2c(O)c1/C=C1\C=Nc2ccccc21 | 0 | 0 | 85 | 0 | 0
CCCCCCC1/C(=N\NC(=O)c2ccccc2)CCC1C(=O)OC (centres undefined) | 0 | 0 | 0 | 0 | 0
CCCCN(CC)CCCNC(=O)c1ccc2c(c1)N(CC)C(=O)c1ccccc1S2(=O)=O | 0 | 14 | 0 | 0 | 0
CCOc1ccccc1-n1c(SCC(=O)Nc2nccs2)nnc1-c1ccoc1C | -6 | 0 | 0 | 0 | 0
CN1CCN(NC(=O)Nc2cc(Cl)cc(Cl)c2)CC1 | 0 | 26 | 0 | 0 | 0
COc1cc(OC)c(C2N(C)c3ccccc3N2C)cc1OC | -6 | 0 | 0 | 0 | 0
CCCc1c(O)nc(SCCN(CC)CC)[nH]c1=O | 0 | 0 | 112 | 0 | 0
O=[N+]([O-])c1ccc(C2(O)CN(c3ccccc3)C3=[N+]2CCS3)cc1 (centres undefined) | -7 | 0 | 87 | 0 | 0
CC1CCCN(S(=O)(=O)c2ccc(NC(=O)C3CCN(C(=O)c4ccco4)CC3)cc2)C1 (centres undefined) | 0 | 0 | 60 | 0 | 0
COc1ccc(C2=NN(c3nc(-c4ccc(CNC(C)=O)cc4)cs3)C(c3ccco3)C2)cc1 (centres undefined) | 0 | 0 | 0 | 0 | 0
COc1ccc(OC)c(CN2CCN(C(=O)c3ccc(F)cc3)CC2)c1 | 0 | 0 | 0 | 0 | 0
CCOc1ccc(-n2c(SCC(=O)Nc3nccs3)nnc2-c2ccoc2C)cc1 | 0 | 0 | 0 | 0 | 0
Cn1cnnc1SCC(=O)NC1CCCN(Cc2ccc(Cl)cc2)C1 (centres undefined) | 0 | 0 | 46 | 0 | 0
C=CCn1c(SCC(=O)c2ccc(NS(=O)(=O)c3ccccc3)cc2)nnc1-c1cccs1 | 0 | 18 | 0 | 0 | 0
CCOc1ccc(S(=O)(=O)N2CCC(C(=O)NC3CCCC3)CC2)cc1 | 0 | 0 | 0 | 0 | 0
Cc1cc(=O)c2cccc(Br)c2[nH]1 | 0 | 0 | 0 | 0 | 0
CCCC[C@@H]1CNCCN1CCc1cc(C(F)(F)F)cc(C(F)(F)F)c1 | 0 | 0 | 0 | 0 | 0
SMILES | TRPC4 inh | TRPC4 PAM | TRPC4 agonist | TRPC6 act | TRPC6 inhibitor
CN(CCNC(=O)c1cn(C)c2ccc(S(=O)(=O)N(C)C)cc2c1=O)CCc1ccccc1 | 0 | 0 | 0 | 0 | 0
CC(=O)Nc1ccc(N2CCOCC2)c(Cl)c1 | 0 | 0 | 0 | 0 | 0
Cc1ccccc1CSCCNC(=O)COc1ccc(Cl)cc1 | 0 | 0 | 0 | 0 | 0
CC1CCC(C(=O)NC(C(=O)Nc2ccccn2)C(C)C)CC1 (centres undefined) | 0 | 0 | 0 | 0 | 0
CN(CC(=O)NC1CCCc2ccccc21)C1CCCCC1 (centres undefined) | -5 | 0 | 0 | 0 | 0
Cc1ccc(OCc2cccc(S(=O)(=O)N(C)C)c2)c([N+](=O)[O-])n1 | 0 | 0 | 0 | 0 | 0
CC(=O)Nc1sc(N/N=C/c2ccc(C)cc2)nc1-c1ccc(C)cc1 | 0 | 0 | 0 | 0 | 0
CC(C)c1cccc(OCCCCN(C)C)c1 | 0 | 17 | 0 | 0 | 0
CCCCNCCCOc1cccc(Cl)c1 | 0 | 0 | 0 | 0 | 0

Bioassay records from PubChem.
